Assay results from ChEMBL document CHEMBL1806416, “Synthesis of 2,4-diaryl chromenopyridines and evaluation of their topoisomerase I and II inhibitory activity, cytotoxicity, and structure-activity relationship” (Eur J Med Chem, 2011).

Tests used:
[1] = target: T1, DNA topoisomerase 1 (Homo sapiens) (UniProt P11387); experiment: Inhibition of human recombinant DNA topoisomerase 1 assessed as inhibition of supercoiled pBR322 DNA relaxation at 100 uM after 30 mins by gel electrophoresis
T1 sequence (whole entry): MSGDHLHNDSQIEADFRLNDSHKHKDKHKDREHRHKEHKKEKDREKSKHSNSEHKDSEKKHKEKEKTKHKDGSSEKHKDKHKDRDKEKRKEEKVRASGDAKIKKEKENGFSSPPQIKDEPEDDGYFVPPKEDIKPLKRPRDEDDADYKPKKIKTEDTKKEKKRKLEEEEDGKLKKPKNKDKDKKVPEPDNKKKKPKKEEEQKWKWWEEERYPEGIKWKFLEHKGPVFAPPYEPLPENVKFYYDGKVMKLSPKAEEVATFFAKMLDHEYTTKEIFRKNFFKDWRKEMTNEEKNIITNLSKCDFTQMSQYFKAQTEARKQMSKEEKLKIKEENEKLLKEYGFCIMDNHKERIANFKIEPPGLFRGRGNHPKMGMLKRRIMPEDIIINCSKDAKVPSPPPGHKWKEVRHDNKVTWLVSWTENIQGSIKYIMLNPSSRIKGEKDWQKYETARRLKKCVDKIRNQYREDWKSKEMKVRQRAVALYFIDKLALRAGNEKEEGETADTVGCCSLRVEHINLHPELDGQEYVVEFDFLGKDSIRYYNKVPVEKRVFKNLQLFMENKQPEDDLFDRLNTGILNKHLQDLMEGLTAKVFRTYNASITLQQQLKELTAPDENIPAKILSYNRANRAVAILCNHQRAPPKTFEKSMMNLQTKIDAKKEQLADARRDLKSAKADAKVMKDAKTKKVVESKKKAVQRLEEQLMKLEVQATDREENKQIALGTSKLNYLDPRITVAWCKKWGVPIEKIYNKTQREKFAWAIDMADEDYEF
Method in brief: (§1)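 100 ng pBR322 with 0.4 units recombinant human topo I, incubated 30 min at 37 °C in 10 mM Tris-HCl pH 7.9, 150 mM NaCl, 0.1% BSA, 1 mM spermidine, 5% glycerol. Stopped with sarcosyl stop solution. Run on 1% agarose in TAE at 15 V for 7 h, stained with ethidium bromide, bands quantified under UV. Three experiments in triplicate.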

[2] = target: DNA topoisomerase 2-alpha (Homo sapiens) (UniProt P11388); experiment: Inhibition of human DNA topoisomerase 2 alpha assessed as inhibition of supercoiled pBR322 DNA relaxation at 100 uM after 30 mins by gel electrophoresis
Method in brief: (§2)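 200 ng supercoiled pBR322 with 1 unit human topo IIα, incubated 30 min at 30 °C in 10 mM Tris-HCl pH 7.9, 50 mM NaCl, 5 mM MgCl2, 1 mM EDTA, 1 mM ATP, BSA. Stopped with EDTA. Run on 1% agarose in TAE at 25 V for 4 h, stained with ethidium bromide, supercoiled band quantified under UV. Three experiments in triplicate.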

[3] = target: T1, DNA topoisomerase 1 (Homo sapiens); experiment: Inhibition of human recombinant DNA topoisomerase 1 assessed as inhibition of supercoiled pBR322 DNA relaxation at 20 uM after 30 mins by gel electrophoresis; method in brief: as §1
MDA-MB-231 = experiment: Cytotoxicity against human MDA-MB-231 cells after 2 days; assay type: functional
Method in brief: (§3)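 Cells grown per supplier's instructions, seeded at 2-4 × 10^4 per well and incubated overnight in medium with 10% FBS, 5% CO2, 37 °C. Day 2: medium replaced with graded compound concentrations from DMSO stock (20 mM). Day 4: CCK-8 added for 4 h, absorbance read at 450 nm. Three experiments, each in triplicate, mean ± S.D.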

DU-145 = experiment: Cytotoxicity against human DU145 cells after 2 days; assay type: functional, cell-based; conditions: DU-145, 48 h; method in brief: as §3
HCT-15 = experiment: Cytotoxicity against human HCT15 cells after 2 days; assay type: functional, cell-based; conditions: HCT-15, 48 h; method in brief: as §3
HeLa = experiment: Cytotoxicity against human HeLa cells after 2 days; assay type: functional, cell-based; conditions: 48 h; method in brief: as §3
HL-60 = experiment: Cytotoxicity against human HL60 cells after 2 days; assay type: functional, cell-based; conditions: HL-60, 48 h; method in brief: as §3
[4] = target: DNA topoisomerase 2-alpha (Homo sapiens) (UniProt P11388); experiment: Inhibition of human DNA topoisomerase 2 alpha assessed as inhibition of supercoiled pBR322 DNA relaxation at 20 uM after 30 mins by gel electrophoresis; method in brief: as §2

DNA topoisomerase 2-alpha (Homo sapiens), sequence (P11388 whole entry): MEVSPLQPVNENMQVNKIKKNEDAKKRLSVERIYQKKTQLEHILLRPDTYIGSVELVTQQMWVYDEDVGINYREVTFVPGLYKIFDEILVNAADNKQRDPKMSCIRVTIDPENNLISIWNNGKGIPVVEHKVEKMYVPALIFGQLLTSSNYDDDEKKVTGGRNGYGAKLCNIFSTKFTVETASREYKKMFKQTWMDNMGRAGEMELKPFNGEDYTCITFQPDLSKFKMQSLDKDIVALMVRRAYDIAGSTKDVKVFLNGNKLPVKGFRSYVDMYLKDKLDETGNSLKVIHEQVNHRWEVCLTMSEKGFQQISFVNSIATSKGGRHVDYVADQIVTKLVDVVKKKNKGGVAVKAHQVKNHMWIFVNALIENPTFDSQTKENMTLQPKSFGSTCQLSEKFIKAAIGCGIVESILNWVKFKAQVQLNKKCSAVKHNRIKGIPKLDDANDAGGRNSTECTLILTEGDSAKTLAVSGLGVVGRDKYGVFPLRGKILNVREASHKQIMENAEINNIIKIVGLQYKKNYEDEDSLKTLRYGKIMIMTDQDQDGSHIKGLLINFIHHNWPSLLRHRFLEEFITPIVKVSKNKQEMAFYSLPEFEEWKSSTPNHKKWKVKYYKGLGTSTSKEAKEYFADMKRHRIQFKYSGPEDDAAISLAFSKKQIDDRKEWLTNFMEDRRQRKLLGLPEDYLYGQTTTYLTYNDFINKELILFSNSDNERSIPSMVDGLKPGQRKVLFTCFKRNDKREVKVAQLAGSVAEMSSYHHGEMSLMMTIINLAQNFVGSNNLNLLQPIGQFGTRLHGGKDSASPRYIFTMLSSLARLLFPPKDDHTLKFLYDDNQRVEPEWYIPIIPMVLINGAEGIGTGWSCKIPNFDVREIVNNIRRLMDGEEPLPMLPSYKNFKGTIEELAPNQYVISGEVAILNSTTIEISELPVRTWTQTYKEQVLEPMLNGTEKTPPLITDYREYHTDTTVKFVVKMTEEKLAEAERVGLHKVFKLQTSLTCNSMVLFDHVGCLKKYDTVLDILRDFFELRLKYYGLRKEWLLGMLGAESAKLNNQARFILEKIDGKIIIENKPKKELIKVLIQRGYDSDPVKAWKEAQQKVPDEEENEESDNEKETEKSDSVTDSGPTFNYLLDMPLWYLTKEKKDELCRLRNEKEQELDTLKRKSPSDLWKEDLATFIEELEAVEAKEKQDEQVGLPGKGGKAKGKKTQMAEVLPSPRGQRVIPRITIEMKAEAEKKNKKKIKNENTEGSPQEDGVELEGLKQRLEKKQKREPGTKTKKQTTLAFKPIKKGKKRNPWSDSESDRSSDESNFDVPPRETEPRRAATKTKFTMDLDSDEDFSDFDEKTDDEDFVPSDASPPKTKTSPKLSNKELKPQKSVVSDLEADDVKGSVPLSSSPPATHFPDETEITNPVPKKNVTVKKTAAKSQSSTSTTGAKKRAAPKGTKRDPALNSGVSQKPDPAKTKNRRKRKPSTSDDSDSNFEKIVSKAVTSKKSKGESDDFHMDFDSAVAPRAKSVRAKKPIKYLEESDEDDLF

Structure (SMILES)	inhibition [1]	inhibition [2]	inhibition [3]	inhibition [4]	IC50 (MDA-MB-231)	IC50 (DU-145)	IC50 (HCT-15)	IC50 (HeLa)	IC50 (HL-60)
c1ccc(-c2cc(-c3cccs3)c3c(n2)-c2ccccc2OC3)nc1	48.2%	19.4%	4.1%	–	2.4 µM	13.1 µM	14 µM	6.2 µM	13.7 µM
CC[C@@]1(O)C(=O)OCc2c1cc1n(c2=O)Cc2cc3ccccc3nc2-1 [CAMPTOTHECIN]	–	–	–	–	0.3 µM	–	–	–	–
c1ccc(-c2cc(-c3ccoc3)c3c(n2)-c2ccccc2OC3)cc1	1.9%	10.5%	–	–	10 µM	> 50 µM	31.1 µM	39.6 µM	6.6 µM
c1ccc(-c2cc(-c3ccco3)c3c(n2)-c2ccccc2OC3)cc1	0%	11.5%	–	–	11.6 µM	18.6 µM	12.3 µM	1.4 µM	7.3 µM
c1ccc(-c2cc(-c3ccccn3)c3c(n2)-c2ccccc2OC3)cc1	0%	8.7%	–	–	1.9 µM	1.9 µM	12.1 µM	2.8 µM	> 50 µM
c1coc(-c2cc(-c3cccs3)nc3c2COc2ccccc2-3)c1	9.2%	14.1%	–	–	–	–	–	–	–
COc1cc([C@@H]2c3cc4c(cc3[C@@H](O[C@@H]3O[C@@H]5CO[C@@H](C)O[C@H]5[C@H](O)[C@H]3O)[C@H]3COC(=O)[C@H]23)OCO4)cc(OC)c1O [ETOPOSIDE]	–	–	–	22.3%	0.7 µM	–	–	–	–
c1csc(-c2cc(-c3cccs3)c3c(n2)-c2ccccc2OC3)c1	0.7%	7.9%	–	–	–	–	–	–	–
c1ccc(-c2cc(-c3ccco3)nc3c2COc2ccccc2-3)nc1	11.5%	2%	–	–	–	–	–	–	–
c1ccc(-c2cc(-c3cccnc3)c3c(n2)-c2ccccc2OC3)cc1	0%	14%	–	–	–	–	–	–	–
c1ccc(-c2cc(-c3ccccn3)c3c(n2)-c2ccccc2OC3)nc1	0.6%	10.7%	–	–	4.7 µM	> 50 µM	23.1 µM	> 50 µM	0.2 µM
c1ccc(-c2cc(-c3ccsc3)nc3c2COc2ccccc2-3)nc1	3.3%	25.3%	–	3.2%	25.8 µM	5 µM	8.3 µM	> 50 µM	> 50 µM
c1cncc(-c2cc(-c3ccco3)nc3c2COc2ccccc2-3)c1	41.6%	5.6%	15.5%	–	1.1 µM	4.6 µM	0.6 µM	2.2 µM	1.8 µM
c1ccc(-c2cc(-c3ccco3)c3c(n2)-c2ccccc2OC3)nc1	4.4%	23.4%	–	–	3.3 µM	22.9 µM	> 50 µM	> 50 µM	18.6 µM
c1coc(-c2cc(-c3cccs3)c3c(n2)-c2ccccc2OC3)c1	0%	6.8%	–	–	–	–	–	–	–
COc1cccc2c1C(=O)c1c(O)c3c(c(O)c1C2=O)C[C@@](O)(C(=O)CO)C[C@@H]3O[C@H]1C[C@H](N)[C@H](O)[C@H](C)O1 [DOXORUBICIN]	–	–	–	–	0.4 µM	–	–	–	–
c1ccc(-c2cc(-c3cccnc3)c3c(n2)-c2ccccc2OC3)nc1	2.6%	8.7%	–	–	7.2 µM	4.4 µM	3.3 µM	1.3 µM	> 50 µM
c1coc(-c2cc(-c3ccco3)c3c(n2)-c2ccccc2OC3)c1	46.4%	11.6%	22.9%	–	0.6 µM	0.9 µM	0.6 µM	1.3 µM	3.4 µM

Continued, in another order:

inhibition [1]	inhibition [2]	inhibition [3]	inhibition [4]	Structure (SMILES)	IC50 (MDA-MB-231)	IC50 (DU-145)	IC50 (HCT-15)	IC50 (HeLa)	IC50 (HL-60)
5.5%	7.5%	–	–	c1ccc(-c2cc(-c3cccs3)nc3c2COc2ccccc2-3)cc1	–	–	–	–	–
3.1%	7.2%	–	–	c1ccc(-c2cc(-c3ccccn3)nc3c2COc2ccccc2-3)cc1	11.1 µM	7.6 µM	15.6 µM	5 µM	14.5 µM
3.7%	17.6%	–	–	c1ccc(-c2cc(-c3ccsc3)c3c(n2)-c2ccccc2OC3)cc1	11.9 µM	> 50 µM	> 50 µM	> 50 µM	> 50 µM
4.9%	28.4%	–	–	c1ccc(-c2cc(-c3ccco3)nc3c2COc2ccccc2-3)cc1	0.2 µM	0.1 µM	0.4 µM	2.3 µM	1.4 µM
0%	10.8%	–	–	c1ccc(-c2cc(-c3cccs3)c3c(n2)-c2ccccc2OC3)cc1	3.9 µM	2.6 µM	1.2 µM	16 µM	> 50 µM
0%	15.4%	–	–	c1ccc(-c2cc(-c3ccccc3)c3c(n2)-c2ccccc2OC3)cc1	1.8 µM	6.9 µM	5.1 µM	14.2 µM	18.8 µM
1.8%	8.5%	–	–	c1ccc(-c2cc(-c3cccs3)nc3c2COc2ccccc2-3)nc1	–	–	–	–	–
0%	8.4%	–	–	c1csc(-c2cc(-c3ccoc3)c3c(n2)-c2ccccc2OC3)c1	–	–	–	–	–
